{
  "source": "PubChem BioAssay AID504733",
  "about": "(Southern Research Specialized Biocontainment Screening …, 2011)",
  "data": [
    {"tested_on": "E. coli UTI89 capsule, orcinol OD572", "experiment": "E. coli capsule biogenesis inhibitors, orcinol readout, confirmation, orthogonal assay, orcinol colorimetric, UTI89 strain, 100 µM (AID 504733)", "settings": "at 100 µM; stronger effect = lower value", "procedure,_shortened": "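Test system: Uropathogenic E. coli UTI89 or its capsule-export mutant ΔkpsM | Doses: One 100 µM compound dose | Timing: Hydrolysis step 1 h, 80 °C, pH 2 | Technique: Orcinol colour at OD 572 nm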", "units": {"capsule formation": "%"}, "values": [
      {"smiles": "CC1=NN2C(=N)/C(=C\\c3ccc(SCc4ccco4)o3)C(=O)N=C2S1", "capsule formation": 20.2},
      {"smiles": "O=C(ONc1ccc(N=NC(=O)c2ccccc2O)cc1)c1ccccc1", "capsule formation": 16},
      {"smiles": "O=C(Nc1ccncc1)c1ccc2ncsc2c1", "capsule formation": 19.1},
      {"smiles": "CCOc1ccc(-c2cc(NC(=O)c3c(F)cccc3F)c(C(=O)O)s2)cc1", "capsule formation": 9.04},
      {"smiles": "O=C(NCc1cc([N+](=O)[O-])ccc1O)c1cccnc1Sc1ccccc1Cl", "capsule formation": 18.6},
      {"smiles": "COc1ccc2nc(NC(=O)c3ccc(Br)s3)sc2c1", "capsule formation": 24.5}
    ]}
  ]
}
